The species named for test [1] is Homo sapiens. The experiment in a line: Selectivity for human NTMT2 over human DNMT3b at 100 uM. An outline of the steps: (§1)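 Single-point panel screen against 41 PKMTs, PRMTs, DNMTs and NTMT1/2. Each compound was tested at 100 µM, in duplicate (n=2).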
The species entered for test [2] is Homo sapiens. The experiment in a line: Selectivity for human NTMT1 over human SETD2 at 100 uM. The essentials: (§2)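 Panel of 41 PKMTs, PRMTs, DNMTs and NTMT1/2, tested at 100 µM compound in duplicate (n=2).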
The species entered for test [3] is Homo sapiens. The experiment in a line: Selectivity for human NTMT2 over human DNMT3a at 100 uM. The essentials:
as §1

For test [4], the species on record is Homo sapiens. The experiment in a line: Selectivity for human NTMT2 over human SMYD1 at 100 uM. The essentials: as §1
The target of test [5] is T1, N-terminal Xaa-Pro-Lys N-methyltransferase 1 (Homo sapiens) (UniProt Q9BV86).
T1 sequence (whole entry): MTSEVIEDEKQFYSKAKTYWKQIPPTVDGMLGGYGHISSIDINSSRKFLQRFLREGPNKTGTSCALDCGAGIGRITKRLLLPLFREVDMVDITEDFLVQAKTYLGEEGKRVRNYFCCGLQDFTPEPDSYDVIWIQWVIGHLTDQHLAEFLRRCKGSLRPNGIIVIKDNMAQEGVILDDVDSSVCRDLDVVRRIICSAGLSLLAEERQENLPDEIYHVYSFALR
The experiment in a line: Competitive inhibition of recombinant human full-length His6-tagged NTMT1 (1 to 222 residues) expressed in Escherichia coli BL21-CodonPlus(DE3)-RIL competent cells pre-incubated for 10 mins in presence of fixed SAM and SAHH before varying levels of RCC1-6 addition and measured after 15 mins by fluorescence based SAHH-coupled assay. The following applies: time 25.0 min. An outline of the steps:
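After 10 min at 37 °C, started with RCC1-6 at 0.5, 1, 1.5, 2, 4 or 8 µM. Read Ex 370/Em 500 nm for 15 min at 37 °C. Triplicate IC50 at each level plotted against [RCC1-6]/Km.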

The species entered for test [6] is Homo sapiens. Briefly: Selectivity for human NTMT1 over human SMYD2 at 100 uM. The essentials:
as §2

The species named for test [7] is Homo sapiens. The experiment in a line: Selectivity for human NTMT2 over human DNMT1 at 100 uM. An outline of the steps:
as §1

Test [8] is filed under the species Homo sapiens. The experiment in a line: Selectivity for human NTMT1 over human SUV39H1 at 100 uM. The essentials:
as §1

Test [9] is filed under the species Homo sapiens. The experiment in a line: Selectivity for human NTMT2 over human ASH1L at 100 uM. The essentials:
as §1

Test [10] addresses T1, N-terminal Xaa-Pro-Lys N-methyltransferase 1 (Homo sapiens). Briefly: Non-competitive inhibition of recombinant human full-length His6-tagged NTMT1 (1 to 222 residues) expressed in Escherichia coli BL21-CodonPlus(DE3)-RIL competent cells pre-incubated for 10 mins in presence of varying levels of SAM and SAHH before fixed level of RCC1-6 addition and measured after 15 mins by fluorescence based SAHH-coupled assay. The following applies: time 25.0 min. An outline of the steps:
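Same SAHH-coupled ThioGlo1 set-up as the substrate series: 25 mM Tris pH 7.4, 50 mM KCl, 10 µM SAHH, 0.2 µM NTMT1, 15 µM ThioGlo1, inhibitor 0–100 µM. […] Triplicate IC50 at each SAM level plotted against [SAM]/Km.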

For test [11], the species on record is Homo sapiens. Briefly: Selectivity for human NTMT1 over human PRDMT5/MEP50 complex at 100 uM. An outline of the steps: as §2

Each structure is given as a SMILES string. The source made the active and inactive calls. The rule behind the calls is not given here. Bounds are passed on as bounds.

In the case of `N=C(N)NCCC[C@H](NC(=O)[C@H](CCCCN)NC(=O)[C@@H]1CCCN1C(=O)Cc1ccc(O)cc1)C(N)=O`, the Selectivity ratio in the test filed under Homo sapiens [1], in the test listed under Homo sapiens [2], in the test listed under Homo sapiens [3], in the test listed under Homo sapiens [4], in the test listed under Homo sapiens [6] and in the test filed under Homo sapiens [7] was over 100 in each case. The Selectivity ratio in the test listed under Homo sapiens [8], in the test listed under Homo sapiens [9] and in the test listed under Homo sapiens [11] was over 100 throughout. Also, the inhibition result in [5] and in test [10] was “Active” each time.
